# Assay results collected from several papers.
# Protocols differ between the studies behind these lines.
# HTR6: 5-hydroxytryptamine receptor 6 (HTR6, Homo sapiens, UniProt P50406)
# PKM: Pyruvate kinase PKM (PKM, Homo sapiens, UniProt P14618)
# HTR7: 5-hydroxytryptamine receptor 7 (HTR7, Homo sapiens, UniProt P34969)
# SIRT6: NAD-dependent protein deacylase sirtuin-6 (SIRT6, Homo sapiens, UniProt Q8N6T7)
# CDK2: Cyclin-dependent kinase 2 (CDK2, Homo sapiens, UniProt P24941)
# OR5K1 A2T/T15M/Y193C: OR5K1 (Homo sapiens, UniProt Q8NHB7, A2T/T15M/Y193C)
# STAT3: Signal transducer and activator of transcription 3 (STAT3, Homo sapiens, UniProt P40763)
SMILES,target,assay,setting,endpoint,result
Cc1ccc2cccc(N3CCN(CCCCOc4ccc5sc(C(C)C)nc5c4)CC3)c2n1,HTR6,"cell-free assay, radioligand",,Ki,2.2 µM
Cc1ccc(NS(=O)(=O)c2cc3c(cc2/C=C/c2ccccc2)NC(=O)CO3)cc1C,PKM,"enzyme activity, activator",,AC50,> 20 µM
CCc1nc2cc(OCCCCN3CCC(c4cccc(Cl)c4Cl)CC3)ccc2s1,HTR6,"cell-free assay, radioligand",,Ki,0.96 µM
CN1C[C@H](CNC(=O)OCc2ccccc2)C[C@@H]2c3cccc4c3c(cn4C)C[C@H]21,HTR7,"ligand displacement, radioligand",cell membranes,Ki,0.016 µM
NC(=O)c1ccc(C(=O)NOCc2ccc(Sc3ccc(N)cc3)c(C(F)(F)F)c2)cc1,SIRT6,"enzyme activity, inhibitor, fluorescence",,IC50,1.8 µM
c1cnc2cc3c(cc2n1)[C@@H]1CNC[C@H]3C1,"Neuronal acetylcholine receptor subunit alpha-4/beta-2 (Mus musculus, UniProt O70174+Q9ERK7)","ligand displacement, radioligand",cell membranes,Ki,0.00299 µM
Cc1ccc(C(=O)Nc2ccc(Oc3cc4cnn(C)c4cc3-c3cn[nH]c3)c(F)c2)c(=O)n1-c1ccc(F)cc1,"Vascular endothelial growth factor receptor 3 (FLT4, Homo sapiens, UniProt P35916)","enzyme activity in cells, inhibitor",,IC50,> 0.316 µM
NC(=O)c1ccc(C(=O)NOCc2ccc3nccnc3c2)cc1,SIRT6,"enzyme activity, inhibitor, fluorescence",,IC50,65 µM
CNc1cc2c(cc1S(=O)(=O)Nc1ccc(C)c(C)c1)CCC(=O)N2,PKM,"enzyme activity, activator",,AC50,0.44 µM
COc1ccc2c(Oc3ccc4c(C(=O)Nc5ccccc5N)cccc4c3)ccnc2c1,"Sodium channel protein type 5 subunit alpha (SCN5A, Homo sapiens, UniProt Q14524)","ion current, inhibitor",,IC50,> 10 µM
COc1cnccn1,"OR5K1 (Homo sapiens, UniProt Q8NHB7)","cAMP, agonist",,EC50,> 1500 µM
O=C1CCc2cc(S(=O)(=O)Nc3ccc4c(c3)OCCO4)ccc2N1,PKM,"enzyme activity, activator",,AC50,11.1 µM
NC(=O)c1ccc(C(=O)NOCc2ccc(Sc3ccccc3)c(C(F)(F)F)c2)cc1,SIRT6,"enzyme activity, inhibitor, fluorescence",,IC50,1.63 µM
CC1=C(/C=C/C2=CCC[C@]3(C)[C@@H]([C@H](C)CCCC(C)(C)O)CC[C@@H]23)C[C@@H](O)CC1,"Oxysterols receptor LXR-beta (NR1H2, Homo sapiens, UniProt P55055)","coactivator recruitment, agonist, TR-FRET",,EC50,0.01 to 0.1 µM
Cc1cc(NS(=O)(=O)c2cc3c(cc2F)NC(=O)CC3)ccc1Cl,PKM,"enzyme activity, activator",,AC50,0.6 µM
O=C(Nc1cc(C2CCCCC2)[nH]n1)c1ccc(Br)cc1,CDK2,"binding, ITC",,Kd,> 100 µM
Cc1cnc(-c2ccc(-c3ccc(NC(=O)Nc4c(F)cc(F)cc4F)cc3F)c3c2C(=O)NC3)[nH]1,"Mitogen-activated protein kinase kinase kinase kinase 1 (MAP4K1, Homo sapiens, UniProt Q92918)","binding, competition with immobilised ligand",,Kd,0.0072 µM
NC(=O)c1ccc(C(=O)NOCc2ccc(-n3cccn3)cc2)cc1,SIRT6,"enzyme activity, inhibitor, fluorescence",,IC50,2.23 µM
CC(C)[C@@H](CC[C@@H](C)[C@H]1CC[C@H]2[C@@H]3[C@H](O)C[C@H]4C[C@@H](NCCCNCCCCNCCCN)CC[C@]4(C)[C@H]3CC[C@]12C)OS(=O)(=O)O,"Receptor-type tyrosine-protein phosphatase R (PTPRR, Homo sapiens, UniProt Q15256)","enzyme activity, inhibitor",,Ki,25 µM
Cc1cnc(C)c(C)n1,OR5K1 A2T/T15M/Y193C,"cAMP, agonist",,EC50,419 µM
Cc1cccc(Sc2ccc(CONC(=O)c3ccc(C(N)=O)cc3)cc2C(F)(F)F)c1,SIRT6,"enzyme activity, inhibitor, fluorescence",,IC50,1.81 µM
CCc1ncc(C)nc1CC,OR5K1 A2T/T15M/Y193C,"cAMP, agonist",,EC50,102 µM
Nc1nc2c(ncn2[C@@H]2O[C@H](COP(=O)(O)OP(=O)(O)O)[C@@H](OP(=O)(O)OP(=O)(O)O)[C@H]2O)c(=O)[nH]1,"Xanthine-guanine phosphoribosyltransferase (Escherichia coli, UniProt P0A9M5)","binding, ITC",,Kd,3.2 µM
Cc1ccc(NS(=O)(=O)c2cc3c(cc2Cl)CCC(=O)N3)cc1Cl,PKM,"enzyme activity, activator",,AC50,0.09 µM
Cc1cc(C)c(S(=O)(=O)N(C)CC(=O)N(Cc2cc(C(C)(C)C)cc(C(C)(C)C)c2)c2ccc(C(=O)O)c(O)c2)c(C)c1,STAT3,"ligand displacement, FP",,Ki,19.7 µM
C[C@@H](CO)Nc1cc2c(cc1S(=O)(=O)Nc1ccc(F)c(Cl)c1)CCC(=O)N2,PKM,"enzyme activity, activator",,AC50,0.13 µM
CN(C)CCC=C1c2ccccc2CCc2ccccc21,HTR7,"ligand displacement, radioligand",cell membranes,Ki,0.096 µM
COc1ccc(Sc2ccc(CONC(=O)c3ccc(C(N)=O)cc3)cc2C(F)(F)F)cc1,SIRT6,"enzyme activity, inhibitor, fluorescence",,IC50,1.48 µM
CN(C)CCSc1nc2ccccc2cc1-c1ccccc1,HTR7,"ligand displacement, radioligand",cell membranes,Ki,0.393 µM
c1cncc(-c2cccc(Nc3nccc(NC4CCCCC4)n3)c2)c1,"Serine/threonine-protein kinase D3 (PRKD3, Homo sapiens, UniProt O94806)","binding, competition with immobilised ligand",,Kd,1.7 µM
CC(=O)N=S(=O)(O)c1ccc(N/C=C2\C(=O)Nc3ccc4ncsc4c32)cc1,CDK2,binding,,Kd,0.526 µM
Cc1cc2nc3c(=O)[nH]c(=O)nc-3n(C[C@H](O)[C@H](O)[C@H](O)COP(=O)(O)OP(=O)(O)OC[C@H]3O[C@@H](n4cnc5c(N)ncnc54)[C@H](O)[C@@H]3O)c2cc1C,"Nucleolysin TIAR (Homo sapiens, UniProt Q01085)",binding,lysate,Kd,0.011 µM
CC(=O)N[C@H](C(=O)N[C@@H](CC(N)=O)C(=O)N[C@@H](CCCCN)C(=O)N[C@@H](C)C(=O)N[C@@H](CC(C)C)C(=O)N1CCC[C@H]1C(=O)N[C@@H](C)C(=O)N[C@@H](CC(C)C)C(=O)N1CCC[C@H]1C(=O)N[C@H](C(=O)N[C@@H](C)C(N)=O)C(C)C)C(C)C,"Tyrosine-protein kinase Fyn, SH3 (FYN, Homo sapiens, UniProt P06241)","binding, ITC",pH 7,Kd,70 µM
Cc1ccc(NS(=O)(=O)c2cc3c(cc2NC(C)CO)NC(=O)CC3)cc1C (stereo not shown),PKM,"enzyme activity, activator",,AC50,0.23 µM
CCc1nccnc1OC,OR5K1 A2T/T15M/Y193C,"cAMP, agonist",,EC50,578 µM
Cc1nc2n(c(=O)c1CCN1CCC(c3noc4cc(F)ccc34)CC1)CCCC2O (stereo not shown),HTR7,"ligand displacement, radioligand",cell membranes,Ki,0.01 µM
CC(N)c1ccc(C(=O)NOCc2ccc(C(F)(F)F)cc2)cc1 (stereo not shown),SIRT6,"enzyme activity, inhibitor, fluorescence",,IC50,2.64 µM
Cc1ccc(NS(=O)(=O)c2ccc3c(c2)CCC(=O)N3)cc1F,PKM,"enzyme activity, activator",,AC50,0.54 µM
NCCc1ccc(C(=O)NOCc2ccc(C(F)(F)F)cc2)cc1,SIRT6,"enzyme activity, inhibitor, fluorescence",,IC50,2.65 µM
Cc1cc(C)c(S(=O)(=O)N(C)CC(=O)N(Cc2ccc3ccccc3c2)c2ccc(C(=O)O)c(O)c2)c(C)c1,STAT3,"ligand displacement, FP",,Ki,27.7 µM
